Tested on: MS2 coat protein
Assay: apparent Kd, MS2 coat protein; higher = weaker binding; RNA-MaP array; FMN 200 µM where present
In short: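 The titrant was SNAP-549-labelled MS2 coat protein, run from 0.7 or 1.5 nM in doubling steps to 3 µM. It was applied to designs transcribed by stalled E. coli RNA polymerase on Illumina sequencing-chip clusters, without ligand first and then with constant ligand, in 100 mM Tris-HCl pH 7.5, 80 mM KCl, 4 mM MgCl2, BSA, DTT, yeast tRNA and Tween-20. The apparent Kd is the median of filtered per-cluster binding-curve fits, with green signal normalised to red-channel RNA signal and control-cluster median Fmax.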

[1] = designed as: OFF switch for flavin mononucleotide, no ligand
[2] = ligand present: flavin mononucleotide, designed as: OFF switch for flavin mononucleotide
[3] = designed as: ON switch for flavin mononucleotide, no ligand
[4] = ligand present: flavin mononucleotide, designed as: ON switch for flavin mononucleotide

## GGUCCACAUGAGGAUCACCCAUGUUAGGAUAUCUCCCGCCUCCUCACUGGAGACGGACAGAGAAGGAACAUCAA
[1]
  apparent Kd: 23.6 nM
[2]
  apparent Kd: 74.7 nM

## GGUCCCUACGCACAGGAUAUUCUUUUGGCAACAUGAGGAUCACCCAUGUGUGCCGAUCAUGGUUAGAAGAAGGGUGGUAGGGACC
[3]
  apparent Kd: 20.6 nM
[4]
  apparent Kd: 15.7 nM

## AAAUGAUGUCAGGAUAUUGACGUUAAAAGAACGCAAGAAGGGACAACAUGAGGAUCACCCAUGUGGUCCUAUAA
[1]
  apparent Kd: 14.9 nM
[2]
  apparent Kd: 34 nM

## AGAAUAAACCAGAAGGCGUAGAUACAUGAGGAUCACCCAUGUAUACUUGCGAGGAUAUGGAUGAUUCAAGUGCGUUUCGUAGCA
[3]
  apparent Kd: 6.06 nM
[4]
  apparent Kd: 4.23 nM

## CUUUUGUGAGGAUAUUCGUAGUAGGGUCAUGGCAUUAUUAUGAAGAAGGCACAUGAGGAUCACCCAUGUACCUU
[1]
  apparent Kd: 17.3 nM
[2]
  apparent Kd: 34.6 nM

## AUUUAUGGCCAGAAGGACAUGAGGAUCACCCAUGUAGGAUAUGGACGAUUUUACUCGGCGGUUCGUUUAGGAAGCACCGGCGGU
[3]
  apparent Kd: 8.58 nM
[4]
  apparent Kd: 5.91 nM

## CCAUGGCUGUUAGGAUAUGUCUGACAAAGUCAGACAGAAGGGACAUGAGGAUCACCCAUGUGAAGAAAACCACAUUUGCCAUGG
[1]
  apparent Kd: 7.74 nM
[2]
  apparent Kd: 7.72 nM

## CGAGUGUAAGGAUAUUCGGCGCCAGGGAACGACCUGGCGUAGAAGAAGGUACAUGAGGAUCACCCAUGUGGUUA
[1]
  apparent Kd: 178 nM
[2]
  apparent Kd: 18.6 nM

## ACUCGACAUGAGGAUCACCCAUGUGAGGAUAUCGUUAUUUACUUUGUUUAUAGUAUCUCGAGAAGGCACAUUUG
[1]
  apparent Kd: 18.1 nM
[2]
  apparent Kd: 54.6 nM

## GUACGUGGACAGAAGGCGACAUGAGGAUCACCCAUGUUGGCUCGGGUACGAGCGAUCCGCGUGAUUGAGGAUAUGUCUGCGGGC
[1]
  apparent Kd: 20 nM
[2]
  apparent Kd: 80.8 nM

## UCGUUGUCAGGAUAUCGUGUAUUCAACUUUAGUUUUAUAUUCGAGAAGGGACAUGAGGAUCACCCAUGUUACGU
[1]
  apparent Kd: 133 nM
[2]
  apparent Kd: 257 nM

## AACAGUCUGGAGGAUAUGCUGGAUGAAUAUCUGGCAGAAGGCUGGACAUGAGGAUCACCCAUGUAAAUACUACC
[1]
  apparent Kd: 27.1 nM
[2]
  apparent Kd: 54.5 nM

## GCGUCGAGUGUGAGGAUAUGCUGGUCCUUGGAUCAGCAGAAGGCACAUGAGGAUCACCCAUGUGAAAACGAUGC
[1]
  apparent Kd: 22.7 nM
[2]
  apparent Kd: 140 nM

## UAGGACUACGUAGGAUAUGUAGUAGAUUACUACAUGAGGAUCACCCAUGUAAGCAUGUUAUUAGGACAGAAGGACGUGGUAAAU
[3]
  apparent Kd: 30.4 nM
[4]
  apparent Kd: 11.1 nM

## UGAUAGGACACAGGAUAUACGUGCUAGAGAUACUAGCAAAAUUUCCUCACAUGAGGAUCACCCAUGUAGAAGGGUGUCCUAUCU
[1]
  apparent Kd: 10.3 nM
[2]
  apparent Kd: 135 nM

## ACAGUCACAGUAACCUGUGGCCGUGAGGAUAUAUAUGGCUCGGAGCGGACAUGAGGAUCACCCAUGUAGAAGGCACGAACUAAA
[1]
  apparent Kd: 6.21 nM
[2]
  apparent Kd: 7.09 nM

## CUGAUGUGAGGAUAUCAACGCCAUGUCUUUGACAUGGCGCAUGAGAAGGCACAUGAGGAUCACCCAUGUUCUUC
[1]
  apparent Kd: 36 nM
[2]
  apparent Kd: 640 nM

## CUUCGACAUGAGGAUCACCCAUGUCAGGAUAUUGUUUAUCUGGUUUUUUACAGAUAUGCAAGAAGGGAUGUGUU
[1]
  apparent Kd: 28.5 nM
[2]
  apparent Kd: 23.1 nM

## UGUUCUAUGUAGAAGGCCCAUAUCUGUUCUUAGGGAGGAUAUACAUGAGGAUCACCCAUGUGUAGAGCUGGUGGACUGGUCAGC
[1]
  apparent Kd: 15.4 nM
[2]
  apparent Kd: 35.5 nM

## UCACGGGACUGAGGAUAUACAUGAAUUAUUUUUGUAGAAGGCAGAAUGUUAGAUUAUUCACUAUACAUGAGGAUCACCCAUGUU
[1]
  apparent Kd: 25.3 nM
[2]
  apparent Kd: 18.2 nM

## GGGAGACAUGAGGAUCACCCAUGUGAAAACGUGUGAGGAUAUGUAUGGAAACCAUACUGUACAGAAGGCACUUGUC
[3]
  apparent Kd: 53.8 nM
[4]
  apparent Kd: 41 nM

## UUUCCGCGAGGAUAUGCGGGUUGUGCUUUUCAUUUCUUACAACAUGAGGAUCACCCAUGUAGAAGGUGCUUCUU
[1]
  apparent Kd: 174 nM
[2]
  apparent Kd: 156 nM

## UUACUAUUGGAGAAGGCUCGAUAAUAUAUAAUGGGAGGAUAUCCAACAUGAGGAUCACCCAUGUUUCACCCAUAUGAGGAUCAC
[1]
  apparent Kd: 12.6 nM
[2]
  apparent Kd: 13.2 nM

## AGCUGUGGCCGAGGAUAUCUGUCCCAUAAAACCGAAAUAUAAUCGGACAUGAGGAUCACCCAUGUAGAGAAGGCGGUCUCAGCA
[1]
  apparent Kd: 44.1 nM
[2]
  apparent Kd: 70.7 nM

## UAAAUUAUACAAGGAUAUCUAUCGUAGUUUAGACUUACAUGAGGAUCACCCAUGUUAAUAUGUUUAGAGAAGGUGUAUUUUCAG
[3]
  apparent Kd: 43.3 nM
[4]
  apparent Kd: 22.5 nM

## GCAGCGUAUGUAGGAUAUCGGUCAGUUUCUGACCGAGAAGGACAUGAGGAUCACCCAUGUAAAUUACCGACUUUGUCGGGCUGC
[1]
  apparent Kd: 6.67 nM
[2]
  apparent Kd: 8.62 nM

## ACCACGUCAGCGAUAUGAUCGAGAGAUCAUGUCGCUGAAUUUAGAAGGACAUGAGGAUCACCCAUGUAGGAUAUGGGUCGUGGA
[3]
  apparent Kd: 39.1 nM
[4]
  apparent Kd: 11.8 nM

## GCUCGAUGCGCUGAGAACAUGAGGAUCACCCAUGUAAAUGGUCAGGAUAUUUACGUGCUUUAUGUAGAGAAGGGACCAUCGAGC
[3]
  apparent Kd: 110 nM
[4]
  apparent Kd: 27.3 nM

## GCAUAGGACAGAGGAUAUACGUGCUAGAGAUACUAGCAAAAUUUCCUCACAUGAGGAUCACCCAUGUAGAAGGCUGUCCUAUCG
[1]
  apparent Kd: 17.6 nM
[2]
  apparent Kd: 422 nM

## GAGAAGAGGGAAGGAUAUACAUGAGGAUCACCCAUGUAGAUAGGUAAAAUAGGAAGAAGAAGAAUGUAGAAGGUCCGGUUUGUU
[1]
  apparent Kd: 15.2 nM
[2]
  apparent Kd: 15.9 nM

## CGUUCACAUGAGGAUCACCCAUGUCAGAUUUGGUCAGGAUAUGGUCUGCUUCCGCUAUUGCCAGAAGGGACUUUUG
[3]
  apparent Kd: 28.9 nM
[4]
  apparent Kd: 22.7 nM

## AAAGUUGGUAGGCCCUCGGAACAUGAGGAUCACCCAUGUAAGGAGGAUAUGCCCGGUACCCGCUGGCAGAAGGCCUUAUAAGAA
[1]
  apparent Kd: 28.2 nM
[2]
  apparent Kd: 239 nM

## CUGCCUACAUGAGGAUCACCCAUGUCUGGCGAAAGAGUUCAGUAGGAUAUGAGAUUGGGUAAUCAUCAGAAGGGCUGGCAAAAG
[3]
  apparent Kd: 37.5 nM
[4]
  apparent Kd: 14.2 nM

## UGGUACUAGUGAGGAUAUGGGAAGAUACAUGAGGAUCACCCAUGUUUAAGAAUGCCGAGAGGCAACUAGAAGGCCCUAGUACCU
[3]
  apparent Kd: 388 nM
[4]
  apparent Kd: 35.8 nM

## GGGUACAUCGGAGGAUAUCAUGUAAAUACAUGAGGAUCACCCAUGUCGAUGGAGACAUCGGAGCUUGAGAAGGCCGAUGUACCG
[3]
  apparent Kd: 36.2 nM
[4]
  apparent Kd: 6.49 nM

## UAAUAUUUAUAAUAUUAUUACAUUAGAAGGCUAGACAUGUGGAUACAUGAGGAUCACCCAUGUAUAGAGGAUAUAGACAUAUAU
[1]
  apparent Kd: 29.5 nM
[2]
  apparent Kd: 79.9 nM

## GGGCGACAUGAGGAUCACCCAUGUAAGGAUAUACAACUGCCCACUAAAAUCUGGGCUGGUAGAAGGUGCAGAAA
[1]
  apparent Kd: 35.7 nM
[2]
  apparent Kd: 42.8 nM

## GCCUAUGUGGAGGAUAUCGACUUCGAAAGAAGUCGAGAAGGCCACACAUGAGGAUCACCCAUGUGAUGCCAGGC
[1]
  apparent Kd: 122 nM
[2]
  apparent Kd: 86 nM

## GUCAAGUGAGGAUAUGAUUGUACAGCAGACUAGCGUCUGCAUCAGAAGGCACAUGAGGAUCACCCAUGUUUGUC
[1]
  apparent Kd: 20.6 nM
[2]
  apparent Kd: 17.1 nM

## UUAAACGGAGGAUAUACAUUUUUUUUAUUAUCCUCAUUAAAACAUGAGGAUCACCCAUGUAGAAGGCCGAAAUU
[1]
  apparent Kd: 79.6 nM
[2]
  apparent Kd: 292 nM

## UGUAUGGACAGAGGAUAUGCCGAUAGGAUCUACUAUCGAAGAAUCCUCACAUGAGGAUCACCCAUGUAGAAGGCUGUCCAUACC
[1]
  apparent Kd: 8.57 nM
[2]
  apparent Kd: 36.8 nM

## UAAUAAAGUGUGAGGAUAUGCUGGUCCUUGGAUCAGCAGAAGGCACAUGAGGAUCACCCAUGUAAUAUAUAAAU
[1]
  apparent Kd: 97.2 nM
[2]
  apparent Kd: 292 nM

## GUGUACAGAGGAUAUACAUAAGCAUGGAAACAUGCUACUUCACAUGAGGAUCACCCAUGUAGAAGGCUGUACAC
[1]
  apparent Kd: 14.5 nM
[2]
  apparent Kd: 15.4 nM

## AGUUCCUCCGCAGGAUAUGUGCUCUUUACCACAUGAGGAUCACCCAUGUCAGCCUACACGGCGAGACAGAAGGGUGGUGGUGCC
[3]
  apparent Kd: 96 nM
[4]
  apparent Kd: 157 nM

## AUUUAUGGCCAGAAGGACAUGAGGAUCACCCAUGUAGGAUAUGGACGAUUUUGCUCGGCGGUUCGUUUAGGAAUCACCGGUGGU
[3]
  apparent Kd: 7.88 nM
[4]
  apparent Kd: 6.38 nM

## CGAUGUUAUGUCAGGAUAUACAUUGCGAAAGCAAUGUAGAAGGGACAUGAGGAUCACCCAUGUCCUAACCAUCG
[1]
  apparent Kd: 13.1 nM
[2]
  apparent Kd: 17.1 nM

## AUCAGCUCGUCAGGAUAUACGUCACUGCGUCAGCAGUGUGGUACGAUCACAUGAGGAUCACCCAUGUAGAAGGGACGAGCUGAU
[1]
  apparent Kd: 12.7 nM
[2]
  apparent Kd: 215 nM

## AACCGCGACCGGCCUGGCACGUCGAGAAGGGUACGUGACUUGCUUUACAUGAGGAUCACCCAUGUACAGGAUAUCGAAUAGCCG
[1]
  apparent Kd: 8.4 nM
[2]
  apparent Kd: 11 nM

## GGGCCCGGAGGAUAUACAUGAGGAUCACCCAUGUACCCGGGUUUUAUUGGGCCCGGGUGUAGAAGGUUGGGCCC
[1]
  apparent Kd: 14.1 nM
[2]
  apparent Kd: 13.3 nM

## CUGAAUCUAGGAUAUUGUACUGCUGACAUGAGGAUCACCCAUGUAUGUUAACUCGGCCGUCGAGAAGGAGAACAUA
[1]
  apparent Kd: 36.1 nM
[2]
  apparent Kd: 27.6 nM

## CUUUUGUGAGGAUAUCAGUAGUAAAUAAAUAAUAUUACUACUGAGAAGGCACAUGAGGAUCACCCAUGUUCCUC
[1]
  apparent Kd: 42.6 nM
[2]
  apparent Kd: 253 nM

## GAGUGGUAAAGAGGAUAUGCAUUGUUAUUAAAUGCAGAAGGUUUUAACAUGAGGAUCACCCAUGUAGGACUAUUCCUGUGUUUC
[3]
  apparent Kd: 14.8 nM
[4]
  apparent Kd: 12.2 nM

## GGUACCAUCACAGGAUAUGCUUUCCUUUGGGAAGCAGAAGGGUGUAACAUGAGGAUCACCCAUGUGGUGCCCGGGCGUGAGCCC
[3]
  apparent Kd: 120 nM
[4]
  apparent Kd: 15.9 nM

## UGCGAACAGGCUAACAUGAGGAUCACCCAUGUGGACUCAUGGUAGGAUAUCGGGAAGGAGGAAACCGAGAAGGGCCGGUGAGCA
[3]
  apparent Kd: 133 nM
[4]
  apparent Kd: 77.5 nM

## UGUCGGAGCAGAGGAUAUUACAUGAGGAUCACCCAUGUAUGAACCAAUAGCUGGAAACCGCAAUGUAAGAAGGCUGCUCCGACA
[1]
  apparent Kd: 104 nM
[2]
  apparent Kd: 374 nM
